Results from ChEMBL document CHEMBL1147759, “Substituted indanylacetic acids as PPAR-alpha-gamma activators” (Bioorg Med Chem Lett, 2006).

Legend:
[1] = target: T1, Peroxisome proliferator-activated receptor alpha (Homo sapiens, UniProt Q07869); test: Activity against PPAR alpha in human by FRET assay
T1 sequence (Q07869 whole entry): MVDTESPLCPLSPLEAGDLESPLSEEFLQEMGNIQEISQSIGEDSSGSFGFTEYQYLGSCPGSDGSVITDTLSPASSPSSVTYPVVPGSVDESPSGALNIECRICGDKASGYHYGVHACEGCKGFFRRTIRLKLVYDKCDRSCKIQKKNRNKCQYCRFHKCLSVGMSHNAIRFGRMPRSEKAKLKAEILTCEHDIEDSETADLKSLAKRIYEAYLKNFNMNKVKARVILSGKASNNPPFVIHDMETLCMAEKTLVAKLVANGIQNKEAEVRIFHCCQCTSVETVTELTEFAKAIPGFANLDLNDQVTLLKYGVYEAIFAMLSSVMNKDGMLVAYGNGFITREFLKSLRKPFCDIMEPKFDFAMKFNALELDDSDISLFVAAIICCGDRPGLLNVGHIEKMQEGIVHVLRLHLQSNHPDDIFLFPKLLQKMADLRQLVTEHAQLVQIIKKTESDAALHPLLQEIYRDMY
Procedure, shortened: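 Human PPAR-α ligand-binding domain (GST-tagged), incubated with compound, europium-labelled anti-GST antibody, biotinylated CREB-binding protein co-activator and streptavidin-APC. Time-resolved FRET read with excitation at 340 nm and emission at 615 and 640 nm. EC50 taken as the mean of at least three experiments.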

[2] = target: T2, Peroxisome proliferator-activated receptor gamma (Homo sapiens, UniProt P37231); test: Activity against PPAR gamma in human by FRET assay
T2 sequence (P37231 whole entry): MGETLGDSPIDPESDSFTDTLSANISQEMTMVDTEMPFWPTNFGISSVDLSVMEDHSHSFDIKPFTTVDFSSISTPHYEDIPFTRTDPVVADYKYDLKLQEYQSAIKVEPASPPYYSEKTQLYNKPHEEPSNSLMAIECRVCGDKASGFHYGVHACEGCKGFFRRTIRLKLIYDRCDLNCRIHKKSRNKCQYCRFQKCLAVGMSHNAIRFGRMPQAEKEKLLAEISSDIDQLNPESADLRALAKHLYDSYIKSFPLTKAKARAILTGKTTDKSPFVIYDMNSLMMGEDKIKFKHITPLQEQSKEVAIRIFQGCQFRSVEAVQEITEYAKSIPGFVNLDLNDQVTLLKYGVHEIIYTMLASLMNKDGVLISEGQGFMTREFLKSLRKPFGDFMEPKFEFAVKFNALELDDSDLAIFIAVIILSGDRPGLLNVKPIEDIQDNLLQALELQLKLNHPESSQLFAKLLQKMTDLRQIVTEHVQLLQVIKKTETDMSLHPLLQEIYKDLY

Compound | EC50 [1] | EC50 [2]
Cc1oc(-c2ccccc2)nc1CCOc1ccc2c(c1)CCC2C(CCCc1ccccc1)C(=O)O (stereo not drawn) | > 10000 nM | 3180 nM
CCC(C(=O)O)C1CCc2cc(OCCCc3nc(-c4ccccc4)oc3C(F)(F)F)ccc21 (stereo not drawn) | 232 nM | > 10000 nM
CCC(C(=O)O)C1CCc2cc(OCCc3nc(-c4cccc(OC)c4)oc3C)ccc21 (stereo not drawn) | 254 nM | 1 nM
CCC(C(=O)O)C1CCc2cc(OCc3nc(-c4ccccc4)oc3C)ccc21 (stereo not drawn) | 1220 nM | 632 nM
CCC(C(=O)O)C1CCc2cc(OCCc3nc(COc4ccccc4)oc3C)ccc21 (stereo not drawn) | 61 nM | 45 nM
CCC(C(=O)O)C1CCc2cc(OCCc3nc(-c4ccccc4)oc3C)c(-c3ccccc3)cc21 (stereo not drawn) | 58 nM | 290 nM
CCC(C(=O)O)C1CCc2cc(OCCc3nc(-c4ccccc4)sc3C)ccc21 (stereo not drawn) | 979 nM | 85 nM
CCC(C(=O)O)C1CCc2cc(OCCn3nc(-c4ccccc4)c4ccccc4c3=O)ccc21 (stereo not drawn) | > 10000 nM | > 10000 nM
CCC(C(=O)O)C1CCc2cc(OCCc3nc(-c4cccc(C)c4)oc3C)ccc21 (stereo not drawn) | 271 nM | 34 nM
CC[C@H](C(=O)O)[C@@H]1CCc2cc(OCCc3nc(-c4ccc(F)cc4)oc3C)ccc21 | 94 nM | 46 nM
CCC(C(=O)O)C1CCc2cc(OCCc3nc(Cc4ccc(F)cc4)oc3C)ccc21 (stereo not drawn) | 204 nM | 523 nM
CCC(C(=O)O)C1CCc2cc(OCCc3nc(-c4ccc(Cl)c(Cl)c4)oc3C)ccc21 (stereo in doubt) | 29 nM | 131 nM
CCC(C(=O)O)C1CCc2cc(OCCc3noc(-c4ccccc4)n3)ccc21 (stereo not drawn) | 1040 nM | > 10000 nM
CC[C@H](C(=O)O)[C@H]1CCc2cc(OCCc3nc(-c4ccccc4)oc3C)ccc21 | 26 nM | 19 nM
Cc1oc(-c2ccccc2)nc1CCOc1ccc2c(c1)CCC2C(C)C(=O)O (stereo not drawn) | 1000 nM | 104 nM
CCC(C(=O)O)C1CCc2cc(OCCc3nc(-c4ccc(OC)cc4)oc3C)ccc21 (stereo not drawn) | 199 nM | 42 nM
CCC(C(=O)O)C1CCc2cc(OCCc3nc(-c4ccc(C(C)C)cc4)oc3C)ccc21 (stereo not drawn) | 119 nM | 22 nM
CC[C@H](C(=O)O)[C@H]1CCc2cc(OCCc3nc(-c4ccc(C)cc4)oc3C)ccc21 | 48 nM | 83 nM
CC[C@@H](C(=O)O)[C@@H]1CCc2cc(OCCc3nc(-c4ccccc4)oc3C)ccc21 | 350 nM | 95 nM
CCC(C(=O)O)C1CCc2cc(OCCn3nc(-c4ccccc4)cc3C)ccc21 (stereo not drawn) | 232 nM | 196 nM
CC[C@@H](C(=O)O)[C@H]1CCc2cc(OCCc3nc(-c4ccc(Cl)c(Cl)c4)oc3C)ccc21 | 63 nM | 225 nM
CCC(C(=O)O)C1CCc2cc(OCCc3nc(C4CCCC4)oc3C)ccc21 (stereo not drawn) | 202 nM | 212 nM
CC[C@@H](C(=O)O)[C@H]1CCc2cc(OCCc3nc(-c4ccc(C)cc4)oc3C)ccc21 | > 10000 nM | > 10000 nM
CCC(C(=O)O)C1CCc2cc(OCCn3ncc4ccccc4c3=O)ccc21 (stereo not drawn) | > 10000 nM | > 10000 nM
CC[C@@H](C(=O)O)[C@@H]1CCc2cc(OCCc3nc(-c4ccc(C)cc4)oc3C)ccc21 | 1520 nM | > 10000 nM
CCC(C(=O)O)C1CCc2cc(OCCc3c(-c4ccccc4)noc3C)ccc21 (stereo not drawn) | > 10000 nM | > 10000 nM
CCC(C(=O)O)C1CCc2cc(OCCc3nc(-c4cc5ccccc5s4)oc3C)ccc21 (stereo not drawn) | 287 nM | 37 nM
CCC(C(=O)O)C1CCc2cc(OCc3ccc(-c4nc(-c5ccccc5)oc4C)cc3)ccc21 (stereo not drawn) | > 10000 nM | > 10000 nM
CCC(C(=O)O)C1CCc2cc(OCCc3nc(C4CCCCC4)oc3C)ccc21 (stereo not drawn) | 111 nM | 136 nM
